Entries after “also recorded” stand apart in the source; their conditions may differ.
Experiments:
[1] = tested on: RIP-Tag2 tumors; experiment: Tumor invasion; assay type: in vivo, mouse
[2] = tested on: RIP-Tag2 mice; experiment: Liver metastasis; assay type: in vivo, mouse
[3] = tested on: RIP-Tag2 tumors; experiment: Tumor vascularity; assay type: in vivo, mouse; conditions: for intratumoral hypoxia / tumor vascularity: RIP-Tag2 mice treated from age 14 to 17 weeks; for HIF-1α protein by western blot: RIP-Tag2 tumors
[4] = tested on: Snail1, N-cadherin, vimentin; experiment: Western blot of mesenchymal markers in RIP-Tag2 tumors; assay type: in vivo, mouse; conditions: for bands for Snail1, N-cadherin and vimentin in western blots: RIP-Tag2 tumors treated from age 14 to 15 weeks
Method in brief: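 Tumors came from RIP-Tag2 mice treated from age 14 to 15 weeks with vehicle, anti-VEGF antibody, a kinase inhibitor, or a combination. Snail1, N-cadherin and vimentin were immunoblotted in tumor lysates. Bands were quantified by densitometry and expressed as fold over vehicle. Groups had 4-8 surviving mice. Groups were compared by Student's t test or ANOVA with Fisher's multiple-comparison test.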

[5] = tested on: Panc-1 tumors; experiment: Orthotopic Panc-1 pancreatic adenocarcinomas in nude mice; assay type: in vivo, mouse
[6] = tested on: RIP-Tag2 tumors; conditions: RIP-Tag2 mice; cited from earlier work
[7] = tested on: RIP-Tag2 mice; experiment: Survival of RIP-Tag2 mice; assay type: in vivo, mouse
[8] = tested on: RIP-Tag2 tumors; experiment: Tumor size; assay type: in vivo, mouse; conditions: RIP-Tag2 mice treated from age 14 to 17 weeks
[9] = tested on: c-Met; experiment: c-Met mRNA, total c-Met and phospho-c-Met in RIP-Tag2 tumors; assay type: in vivo, mouse; conditions: RIP-Tag2 tumors treated from age 14 to 15 weeks
[10] = RIP-Tag2 mice treated from age 14 to 17 weeks
[11] = RIP-Tag2 mice age 14 to 17 weeks, vs corresponding group without PF-04217903
[12] = RIP-Tag2 mice treated from age 14 to 20 weeks
[13] = western blot, treated from age 14 to 15 weeks

C[C@@H](Oc1cc(-c2cnn(C3CCNCC3)c2)cnc1N)c1c(Cl)ccc(F)c1Cl [PF-02341066, crizotinib]
tumor invasiveness: Invasion index and trapped acinar cells [1, 10]: reduced invasiveness | liver metastases found per mouse ([2]; RIP-Tag2 mice treated for 3 weeks, vehicle average of 20 per mouse): 4 | mice with liver metastases visible microscopically [2, 10]: 3 of 4 | intratumoral hypoxia [3]: did not change | tumor vascularity [3]: did not change

OCCn1cc(-c2cnc3nnn(Cc4ccc5ncccc5c4)c3n2)cn1 [PF-04217903]
average decrease in volume of metastases (metastatic tumor burden) [2, 11]: 78% | reduction in mean diameter of liver metastases when PF-04217903 was combined [2, 11]: 40% | mice with liver metastases visible microscopically [2, 10]: 1 of 7 and one of 7 | bands for Snail1, N-cadherin and vimentin in western blots [4]: weaker | tumor vascularity [3]: no reduction in overall vascularity | HIF-1α protein by western blot [3]: not increased | vascular pruning and intratumoral hypoxia ([5]; 3 weeks treatment): little effect

COc1cc2c(Oc3ccc(NC(=O)C4(C(=O)Nc5ccc(F)cc5)CC4)cc3F)ccnc2cc1OCCCN1CCOCC1 [XL880, foretinib]
invasion and tumor cells in the liver [6]: decreases invasion and the appearance of tumor cells in the liver | tumor growth [6]: slows tumor growth

COc1cc2nccc(Oc3ccc(NC(=O)C4(C(=O)Nc5ccc(F)cc5)CC4)cc3)c2cc1OC [XL184, cabozantinib]
area density of trapped amylase-positive acinar cells in tumors [1, 10]: 2.6 ± 0.4% | fewer amylase-positive (trapped acinar) cells than 14-week old onset controls ([1]; RIP-Tag2 mice treated from age 14 to 17 weeks, onset controls 4.8 ± 0.5%): 46% | tumor shape and invasiveness ([1]; younger RIP-Tag2 mice treated from age 10 to 14 weeks): rounder and less invasive | liver micrometastases found ([2]; RIP-Tag2 mice treated from age 10 to 14 weeks, 5 mice): none | mice with liver metastases visible microscopically [2, 10]: none were detected; also recorded: None of 5 | mice with small liver metastases [2, 12]: 5 of 6 | number of liver metastases per sectional area [2, 12]: 0.3 ± 0.2 metastases/mm^2 | mice surviving until the experiment ended at age 20 weeks ([7]; RIP-Tag2 mice treated from 14 weeks of age): all | overall survival versus vehicle or anti-VEGF antibody ([7]; RIP-Tag2 mice treated from age 10 to 14 weeks): better overall survival | survival at 20 weeks ([7]; RIP-Tag2 mice, treatment beginning at age 14 weeks, n = 6): 100% | bands for Snail1, N-cadherin and vimentin in western blots [4]: less Snail1, N-cadherin, and vimentin | mean sectional area of tumors [8]: 0.7 ± 0.1 mm^2 | reduction in tumor vascularity ([3]; RIP-Tag2 mice, 3 weeks treatment): 79%

CCN(CC)CCNC(=O)c1c(C)[nH]c(/C=C2\C(=O)Nc3ccc(F)cc32)c1C [sunitinib]
c-Met mRNA expression, fold the control value [9]: 6 fold | tumor invasiveness: Invasion index and trapped acinar cells [1, 10]: significantly greater | number of liver metastases per sectional area ([2]; 17-week old RIP-Tag2 mice treated for 3 weeks): 1.3 ± 1.2 metastases/mm^2 | number of liver metastases compared to the 17-week old vehicle group [2, 10]: twice | size of liver metastases compared to vehicle group [2, 10]: 4 times | mean diameter of liver metastases ([2]; RIP-Tag2 mice treated from age 14 to 17 weeks, vehicle 90 ± 9 μm): 369 ± 267 μm | survival during the 3-week treatment ([7]; RIP-Tag2 mice, age 14 to 17 weeks, vehicle 42%): 80% | N-cadherin densitometry value, times greater than vehicle [4, 13]: 10 times | Snail1 densitometry value, times greater than vehicle [4, 13]: 3 times | vimentin densitometry value, times greater than vehicle [4, 13]: 5 times | mean sectional area of tumors [8]: 3.7 ± 0.8 mm^2 | sectional area of tumors, less than age-matched vehicle controls [8]: 78% | intratumoral hypoxia [3]: greater hypoxia | tumor vascularity [3]: fewer blood vessels | HIF-1α protein by western blot [3]: greater | intratumoral hypoxia assessed by pimonidazole staining ([5]; 3 weeks treatment): doubling | invasiveness reflected by intratumoral acinar cells stained for amylase ([5]; 3 weeks treatment): exaggerated | reduction in tumor vascularity ([5]; 3 weeks treatment): 75% | tumor growth by bioluminescence imaging ([5]; 3 weeks treatment): grew slower | mice with micrometastases in the liver ([5]; early stage): 4 of 6
